Experimental data reported in ChEMBL document CHEMBL1149822, “Synthesis, antimicrobial and anti-inflammatory activities of some 1,2,4-triazolo[3,4-b][1,3,4]thiadiazoles and 1,2,4-triazolo[3,4-b][1,3,4]thiadiazines bearing trichlorophenyl moiety” (2008).
Converted amounts (≈) assume the structure as drawn.

Tests used:
Escherichia coli [1] = assay: Antibacterial activity against Escherichia coli ATTC 25922 after 16 to 18 hrs by serial plate dilution method; format: functional; conditions: ATCC25922
Summary of the method: (§1)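 Serial dilutions were made in Mueller-Hinton broth in tubes, adjusted to […] with phosphate buffer, and inoculated with a standardized bacterial suspension. Tubes were incubated at 37 °C for 16–18 h. MIC was taken as the lowest concentration with no visible growth.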

Escherichia coli [2] = assay: microbe, parasite or virus in culture; format: functional; conditions: ATCC25922, read-out: IZ
Klebsiella pneumoniae [3] = assay: Antibacterial activity against Klebsiella pneumoniae after 16 to 18 hrs by serial plate dilution method; format: functional; summary of the method: as §1
Klebsiella pneumoniae [4] = assay: Antibacterial activity against Klebsiella pneumoniae at 12 ug/ml after 3 to 4 days; format: functional; conditions: read-out: IZ
Summary of the method: (§2)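 Agar well diffusion. Plates were seeded with a bacterial suspension, the excess was decanted and plates were dried at 37 °C for 1 h. Wells were punched and compounds in DMSO were added, with DMSO wells as control. Plates were run in triplicate at 37 °C for 3–4 days and zones of inhibition were scored.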

Pseudomonas aeruginosa [5] = assay: Antibacterial activity against Pseudomonas aeruginosa ATTC 27853 after 16 to 18 hrs by serial plate dilution method; format: functional; conditions: ATCC27853; summary of the method: as §1
Pseudomonas aeruginosa [6] = assay: microbe, parasite or virus in culture; format: functional; conditions: ATCC27853, read-out: IZ
Staphylococcus aureus [7] = assay: Antibacterial activity against Staphylococcus aureus ATTC 25923 after 16 to 18 hrs by serial plate dilution method; format: functional; summary of the method: as §1
Staphylococcus aureus [8] = assay: Antibacterial activity against Staphylococcus aureus ATTC 25923 at 12 ug/ml after 3 to 4 days; format: functional; conditions: read-out: IZ; summary of the method: as §2
Talaromyces marneffei [9] = assay: Antifungal activity against Penicillium marneffei by serial plate dilution method; format: functional
Summary of the method: (§3)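 Agar of peptone 1 g, D-glucose 4 g and agar 2 g per 100 mL water, pH 5.7, was lawned with a fungal spore suspension in normal saline. The excess was decanted and plates were dried at 37 °C for 1 h. Wells were punched and compounds in DMSO were added, with a DMSO control. Plates were run in triplicate at 37 °C for 3–4 days, and the inhibition zone diameter was measured.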

Talaromyces marneffei [10] = assay: Antifungal activity against Penicillium marneffei at 12 ug/ml after 3 to 4 days; format: functional; conditions: read-out: IZ; summary of the method: as §3
[11] = test system: Trichophyton mentagrophytes; assay: Antifungal activity against Trichophyton mentagrophytes by serial plate dilution method; format: functional
[12] = test system: Trichophyton mentagrophytes; assay: Antifungal activity against Trichophyton mentagrophytes at […] ug/ml after 3 to 4 days; format: functional; conditions: read-out: IZ
Aspergillus flavus [13] = assay: Antifungal activity against Aspergillus flavus NCIM 524 by serial plate dilution method; format: functional; summary of the method: as §3
Aspergillus flavus [14] = assay: Antifungal activity against Aspergillus flavus NCIM 524 at […] ug/ml after 3 to 4 days; format: functional; conditions: read-out: IZ
Aspergillus fumigatus [15] = assay: Antifungal activity against Aspergillus fumigatus NCIM 902 by serial plate dilution method; format: functional
Aspergillus fumigatus [16] = assay: Antifungal activity against Aspergillus fumigatus NCIM 902 at 12 ug/ml after 3 to 4 days; format: functional; conditions: read-out: IZ; summary of the method: as §3
Talaromyces marneffei [17] = assay: Antifungal activity against Penicillium marneffei at […] ug/ml after 3 to 4 days; format: functional; conditions: read-out: IZ
[18] = test system: Trichophyton mentagrophytes; assay: Antifungal activity against Trichophyton mentagrophytes at 3.125 ug/ml after 3 to 4 days; format: functional; conditions: read-out: IZ; summary of the method: as §3
Aspergillus flavus [19] = assay: Antifungal activity against Aspergillus flavus NCIM 524 at 3.125 ug/ml after 3 to 4 days; format: functional; conditions: read-out: IZ; summary of the method: as §3
Aspergillus fumigatus [20] = assay: Antifungal activity against Aspergillus fumigatus NCIM 902 at […] ug/ml after 3 to 4 days; format: functional; conditions: read-out: IZ
Escherichia coli [21] = assay: Antibacterial activity against Escherichia coli ATTC 25922 at 12 ug/ml after 3 to 4 days; format: functional; conditions: ATCC25922, read-out: IZ; summary of the method: as §2
Klebsiella pneumoniae [22] = assay: Antibacterial activity against Klebsiella pneumoniae at 25 ug/ml after 3 to 4 days; format: functional; conditions: read-out: IZ; summary of the method: as §2
Rattus norvegicus [23] = assay: Antiinflammatory activity against carrageenan-induced paw oedema in albino rat at 50 mg/kg, po relative to control; format: functional
Summary of the method: (§4)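 Albino rats of 180–250 g were fasted 18 h and placed in groups of six. Samples were suspended in 2% w/v acacia mucilage, and the vehicle group served as control. 30 min after dosing, carrageenan (1 mg mL⁻¹, 0.1 mL) was injected subcutaneously into the right hind paw. Paw volume was measured immediately and at 3 h, and % oedema inhibition was calculated versus vehicle controls.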

Pseudomonas aeruginosa [24] = assay: Antibacterial activity against Pseudomonas aeruginosa ATTC 27853 at 25 ug/ml after 3 to 4 days; format: functional; conditions: ATCC27853, read-out: IZ; summary of the method: as §2
[25] = test system: Trichophyton mentagrophytes; assay: Antifungal activity against Trichophyton mentagrophytes at 25 ug/ml after 3 to 4 days; format: functional; conditions: read-out: IZ; summary of the method: as §3
Aspergillus flavus [26] = assay: Antifungal activity against Aspergillus flavus NCIM 524 at 25 ug/ml after 3 to 4 days; format: functional; conditions: read-out: IZ; summary of the method: as §3
Klebsiella pneumoniae [27] = assay: microbe, parasite or virus in culture; format: functional; conditions: read-out: IZ
Staphylococcus aureus [28] = assay: Antibacterial activity against Staphylococcus aureus ATTC 25923 at […] ug/ml after 3 to 4 days; format: functional; conditions: read-out: IZ
Aspergillus fumigatus [29] = assay: Antifungal activity against Aspergillus fumigatus NCIM 902 at 6.5 ug/ml after 3 to 4 days; format: functional; conditions: read-out: IZ; summary of the method: as §3
Staphylococcus aureus [30] = assay: microbe, parasite or virus in culture; conditions: read-out: IZ
Rattus norvegicus [31] = assay: Antiinflammatory activity against carrageenan-induced paw oedema in albino rat at 1.5 mg/kg, po, relative to control; format: functional; summary of the method: as §4

## Cc1cc(C)cc(-c2nn3c(-c4cc(Cl)cc(Cl)c4Cl)nnc3s2)c1
Escherichia coli [1]
  MIC: 6.25 µg/mL (≈ 15.3 µM)
Escherichia coli [2]
  zone of inhibition at 6.25 µg/mL: 16 mm
Klebsiella pneumoniae [3]
  MIC: 12 µg/mL (≈ 29.3 µM)
Klebsiella pneumoniae [4]
  zone of inhibition at 12 µg/mL: 11 mm
Pseudomonas aeruginosa [5]
  MIC: 6.25 µg/mL (≈ 15.3 µM)
Pseudomonas aeruginosa [6]
  zone of inhibition at 6.25 µg/mL: 16 mm
Staphylococcus aureus [7]
  MIC: 12 µg/mL (≈ 29.3 µM)
Staphylococcus aureus [8]
  zone of inhibition at 12 µg/mL: 11 mm
Talaromyces marneffei [9]
  MIC: 12 µg/mL (≈ 29.3 µM)
Talaromyces marneffei [10]
  zone of inhibition at 12 µg/mL: 11 mm
[11]
  MIC: 6.25 µg/mL (≈ 15.3 µM)
[12]
  zone of inhibition at 6.25 µg/mL: 16 mm
Aspergillus flavus [13]
  MIC: 6.25 µg/mL (≈ 15.3 µM)
Aspergillus flavus [14]
  zone of inhibition at 6.25 µg/mL: 16 mm
Aspergillus fumigatus [15]
  MIC: 12 µg/mL (≈ 29.3 µM)
Aspergillus fumigatus [16]
  zone of inhibition at 12 µg/mL: 11 mm

## Cc1cc(C2CCCCC2)n(O)c(=O)c1.NCCO [CICLOPIROX OLAMINE]
Talaromyces marneffei [9]
  MIC: 6.25 µg/mL
Talaromyces marneffei [17]
  zone of inhibition at 6.25 µg/mL: 16 mm
[11]
  MIC: 3.12 µg/mL
[18]
  zone of inhibition at 3.125 µg/mL: 27 mm
Aspergillus flavus [13]
  MIC: 3.12 µg/mL
Aspergillus flavus [19]
  zone of inhibition at 3.125 µg/mL: 25 mm
Aspergillus fumigatus [15]
  MIC: 6.25 µg/mL
Aspergillus fumigatus [20]
  zone of inhibition at 6.25 µg/mL: 16 mm

## Clc1cc(Cl)c(Cl)c(-c2nnc3sc(-c4cccc5cnccc45)nn23)c1
Escherichia coli [1]
  MIC: 12 µg/mL (≈ 27.7 µM)
Escherichia coli [21]
  zone of inhibition at 12 µg/mL: 11 mm
Klebsiella pneumoniae [3]
  MIC: 25 µg/mL (≈ 57.8 µM)
Klebsiella pneumoniae [22]
  zone of inhibition at 25 µg/mL: < 10 mm
Pseudomonas aeruginosa [5]
  MIC: 25 µg/mL (≈ 57.8 µM)
Staphylococcus aureus [7]
  MIC: 12 µg/mL (≈ 27.7 µM)
Staphylococcus aureus [8]
  zone of inhibition at 12 µg/mL: 11 mm
Talaromyces marneffei [9]
  MIC: 6.25 µg/mL (≈ 14.4 µM)
Talaromyces marneffei [17]
  zone of inhibition at 6.25 µg/mL: 16 mm
[11]
  MIC: 25 µg/mL (≈ 57.8 µM)
Aspergillus flavus [13]
  MIC: 25 µg/mL (≈ 57.8 µM)
Aspergillus fumigatus [15]
  MIC: 6.25 µg/mL (≈ 14.4 µM)
Aspergillus fumigatus [20]
  zone of inhibition at 6.25 µg/mL: 16 mm
Rattus norvegicus [23]
  inhibition in vivo at 50 mg/kg: 22.6%
Pseudomonas aeruginosa [24]
  zone of inhibition at 25 µg/mL: < 10 mm
[25]
  zone of inhibition at 25 µg/mL: < 10 mm
Aspergillus flavus [26]
  zone of inhibition at 25 µg/mL: < 10 mm

## COc1ccc(-c2nn3c(-c4cc(Cl)cc(Cl)c4Cl)nnc3s2)cc1
Escherichia coli [1]
  MIC: 6.25 µg/mL (≈ 15.2 µM)
Escherichia coli [2]
  zone of inhibition at 6.25 µg/mL: 16 mm
Klebsiella pneumoniae [3]
  MIC: 6.25 µg/mL (≈ 15.2 µM)
Klebsiella pneumoniae [27]
  zone of inhibition at 6.25 µg/mL: 16 mm
Pseudomonas aeruginosa [5]
  MIC: 6.25 µg/mL (≈ 15.2 µM)
Pseudomonas aeruginosa [6]
  zone of inhibition at 6.25 µg/mL: 16 mm
Staphylococcus aureus [7]
  MIC: 6.25 µg/mL (≈ 15.2 µM)
Staphylococcus aureus [28]
  zone of inhibition at 6.25 µg/mL: 16 mm
Talaromyces marneffei [9]
  MIC: 6.25 µg/mL (≈ 15.2 µM)
Talaromyces marneffei [17]
  zone of inhibition at 6.25 µg/mL: 16 mm
[11]
  MIC: 6.25 µg/mL (≈ 15.2 µM)
[12]
  zone of inhibition at 6.25 µg/mL: 16 mm
Aspergillus flavus [13]
  MIC: 6.25 µg/mL (≈ 15.2 µM)
Aspergillus flavus [14]
  zone of inhibition at 6.25 µg/mL: 16 mm
Aspergillus fumigatus [15]
  MIC: 6.5 µg/mL (≈ 15.8 µM)
Aspergillus fumigatus [29]
  zone of inhibition at 6.5 µg/mL: 16 mm
Rattus norvegicus [23]
  inhibition in vivo at 50 mg/kg: 25.8%

## O=C(O)c1cn(C2CC2)c2cc(N3CCNCC3)c(F)cc2c1=O [CIPROFLOXACIN]
Escherichia coli [2]
  zone of inhibition at 6.25 µg/mL: 16 mm
Klebsiella pneumoniae [3]
  MIC: 6.25 µg/mL (≈ 18.9 µM)
Klebsiella pneumoniae [27]
  zone of inhibition at 6.25 µg/mL: 16 mm
Pseudomonas aeruginosa [6]
  zone of inhibition at 6.25 µg/mL: 16 mm
Staphylococcus aureus [7]
  MIC: 1.56 µg/mL (≈ 4.71 µM)
Staphylococcus aureus [30]
  zone of inhibition at 1.56 µg/mL: 22 mm

## COc1ccc2c(c1)c(CC(=O)O)c(C)n2C(=O)c1ccc(Cl)cc1 [INDOMETHACIN]
Rattus norvegicus [31]
  inhibition in vivo at 1.5 mg/kg: 59.7%
